Active and inactive are the calls of the source. No rule for the calls is given here.
Molecular target: G protein-activated inward rectifier potassium channel 2 (Homo sapiens) + G protein-activated inward rectifier potassium channel 3 (Homo sapiens) (UniProt P48051+Q92806)
Assay: GIRK2/3 channel activators, Tl+ flux, dose response, cell-based, HEK-293 hGIRK2/3, thallium flux, FluoZin-2, concentration-response (AID 623983)
In short: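 Assay system – stable hGIRK2/3 HEK-293 cell line · Probe or stimulus – Tl+ stimulus plus EC20 glutamate · Incubation – FluoZin-2 AM loading ~60 min room temperature, compound 4 min pre-thallium · Detection – thallium flux fluorescence with FluoZin-2, 1 Hz · Read-out – vehicle-subtracted F/F0 slope after thallium, % of 80 mM MPD · Benchmarks – 80 mM MPD reference and vehicle control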

Chain of G protein-activated inward rectifier potassium channel 2 (Homo sapiens) + G protein-activated inward rectifier potassium channel 3 (Homo sapiens) (P48051 whole entry, looked up): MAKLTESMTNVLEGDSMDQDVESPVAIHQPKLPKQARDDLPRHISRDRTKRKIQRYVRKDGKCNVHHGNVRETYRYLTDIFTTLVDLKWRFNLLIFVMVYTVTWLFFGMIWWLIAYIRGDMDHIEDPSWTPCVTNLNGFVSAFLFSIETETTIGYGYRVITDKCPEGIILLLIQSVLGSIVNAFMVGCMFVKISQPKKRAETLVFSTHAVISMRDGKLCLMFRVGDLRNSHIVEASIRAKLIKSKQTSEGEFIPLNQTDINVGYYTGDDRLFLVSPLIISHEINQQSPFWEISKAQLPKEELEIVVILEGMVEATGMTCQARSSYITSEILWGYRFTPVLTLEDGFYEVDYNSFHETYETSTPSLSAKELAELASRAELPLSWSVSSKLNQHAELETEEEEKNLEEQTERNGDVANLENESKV
Chain of G protein-activated inward rectifier potassium channel 2 (Homo sapiens) + G protein-activated inward rectifier potassium channel 3 (Homo sapiens) (Q92806 whole entry, looked up): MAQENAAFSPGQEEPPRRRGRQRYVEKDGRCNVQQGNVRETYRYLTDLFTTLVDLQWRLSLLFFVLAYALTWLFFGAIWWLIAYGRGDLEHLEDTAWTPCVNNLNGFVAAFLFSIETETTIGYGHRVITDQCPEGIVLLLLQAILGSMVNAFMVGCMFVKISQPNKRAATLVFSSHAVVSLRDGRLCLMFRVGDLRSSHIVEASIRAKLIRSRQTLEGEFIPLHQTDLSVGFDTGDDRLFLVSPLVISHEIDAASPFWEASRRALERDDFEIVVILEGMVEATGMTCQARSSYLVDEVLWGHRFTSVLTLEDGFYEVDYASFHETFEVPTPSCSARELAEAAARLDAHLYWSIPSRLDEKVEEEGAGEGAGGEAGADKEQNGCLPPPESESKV

With `Cc1cc(NC(=O)Nc2ccc(F)c(F)c2)n(-c2ccccc2)n1` the outcome was “inactive”.

Reference: PubChem BioAssay AID623983 (Vanderbilt High Throughput Screening Facility, 2012)
